From ChEMBL document CHEMBL1144182, “Antimicrobial and cytotoxic arylazoenamines. Part III: antiviral activity of selected classes of arylazoenamines” (Bioorg Med Chem, 2008)
Values after ≈ are worked out from the molar mass of the structure shown. Active and inactive are the calls of the source. No rule for the calls is given here.

Key:
[1] = system: Vesicular stomatitis virus; test: Antiviral activity against VSV infected in Vero76 cells assessed as reduction in virus plaque formation after 4 days by MTT assay; assay type: functional, organism-based; settings: Vero 76
Coxsackievirus B2 = test: Antiviral activity against CVB2 infected in Vero76 cells assessed as reduction in virus plaque formation after 4 days by MTT assay; assay type: functional, organism-based; settings: Enterovirus B, Vero 76, 96 h
[2] = system: Human immunodeficiency virus 1; test: Antiviral activity against HIV1 infected in MT4 cells assessed as virus-induced cytopathogenicity after 4 days; assay type: functional, organism-based
Vaccinia virus = test: Antiviral activity against VV infected in Vero76 cells assessed as reduction in virus plaque formation after 4 days by MTT assay; assay type: functional, organism-based; settings: Orthopoxvirus vaccinia; Vero 76
[3] = system: Respiratory syncytial virus; test: Antiviral activity against RSV infected in Vero76 cells assessed as reduction in virus plaque formation after 4 days by MTT assay; assay type: functional, organism-based; settings: human respiratory syncytial virus, Vero 76, 96 h
[4] = Cytotoxicity against mock-infected african green monkey Vero76 cells assessed as reduction in cell viability after 96 hrs by MTT assay; assay type: cell-based, Vero; settings: chlorocebus sabaeus
[5] = system: Mammalian orthoreovirus 1; test: Antiviral activity against Reo virus 1 infected in BHK21 cells assessed as protection against virus-induced cytopathogenicity after 4 days by MTT assay; assay type: functional, organism-based; settings: Mammalian orthoreovirus 1, BHK-21, 96 h
[6] = system: Bovine viral diarrhea virus 1; test: Antiviral activity against BVDV infected in MDBK cells assessed as protection against virus-induced cytopathogenicity after 4 days by MTT assay; assay type: functional, organism-based; settings: Bovine viral diarrhea virus isolates and strains, 96 h
Summary of the method: (§1)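 MDBK (BVDV) or BHK-21 (YFV) cells were seeded at 3 × 10^4 or 5 × 10^4 cells/well respectively and grown overnight to confluent monolayers at 37 °C in 5% CO2. Monolayers were infected at m.o.i. 0.01 in serum-free medium. After 1 h, MEM Earle's with 1% FCS was added, with or without serial compound dilutions. After 3–4 days at 37 °C, viability was read by MTT. EC50 was taken as 50% protection from virus-induced cytopathogenicity.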

[7] = Cytotoxicity against mock-infected MDBK cells assessed as reduction in cell viability after 96 hrs by MTT assay; assay type: cell-based, Bos taurus; settings: cattle
Summary of the method: (§2)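 Cytotoxicity run in parallel with the antiviral assays. MDBK seeded at 6 × 10^5 and BHK at 1 × 10^6 cells/mL in maintenance medium with or without serial compound dilutions. Incubated 48–96 h at 37 °C, 5% CO2, then viability read by MTT. CC50 is the concentration reducing mock-infected cell viability by 50%.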

[8] = Cytotoxicity against mock-infected human MT4 cells assessed as reduction in cell viability after 96 hrs by MTT assay; assay type: cell-based
Summary of the method: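 Exponentially growing MT-4 cells seeded at 1 × 10^5 cells/mL in RPMI-1640 with 10% FCS, penicillin and streptomycin, with or without serial compound dilutions. Incubated at 37 °C, 5% CO2; viability read by MTT after 96 h. CC50 is the concentration reducing mock-infected cell viability by 50%.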

Yellow fever virus = test: Antiviral activity against YFV infected in BHK21 cells assessed as protection against virus-induced cytopathogenicity after 4 days by MTT assay; assay type: functional, organism-based; settings: BHK-21, 96 h; summary of the method: as §1
Poliovirus 1 = test: Antiviral activity against Sb1 virus infected in Vero76 cells assessed as reduction in virus plaque formation after 4 days by MTT assay; assay type: functional, organism-based; settings: Enterovirus C, Sabin, Vero 76, 96 h
[9] = Cytotoxicity against mock-infected BHK cells assessed as reduction in cell viability after 96 hrs by MTT assay; assay type: cell-based, Mesocricetus auratus; settings: hamster; summary of the method: as §2
Pseudomonas aeruginosa = test: Antimicrobial activity against Pseudomonas aeruginosa; assay type: functional
Candida = test: Antimicrobial activity against Candida
Human alphaherpesvirus 1 = test: Antiviral activity against HSV1 infected in Vero76 cells assessed as reduction in virus plaque formation after 4 days by MTT assay; assay type: functional, organism-based; settings: Human alphaherpesvirus 1, Vero 76, 96 h

Compound	Activity [1]	EC50 (Coxsackievirus B2) [µM]	Activity [2]	Activity (Vaccinia virus)	EC50 [3] [µM]	CC50 at 96 h [4] [µM]	EC50 [5] [µM]	EC50 [6] [µM]	CC50 at 96 h [7] [µM]	CC50 at 96 h [8] [µM]	EC50 (Yellow fever virus) [µM]	EC50 (Poliovirus 1) [µM]	CC50 at 96 h [9] [µM]	MIC (Pseudomonas aeruginosa) [µg/mL]	MIC (Candida) [µg/mL]	EC50 (Human alphaherpesvirus 1) [µM]
Fc1ccc(/N=N\C2=C3CCCCN3CCC2)cc1	inactive	27	inactive	inactive	> 100	> 100	34	> 56	56	94	100	> 100	> 100			
CCn1cc(C(=O)O)c(=O)c2cc(F)c(N3CCNCC3)cc21 [NORFLOXACIN]														4 (≈ 12.5 µM)		
Clc1ccc(COC(Cn2ccnc2)c2ccc(Cl)cc2Cl)c(Cl)c1.O=[N+]([O-])O (configuration not stated) [MICONAZOLE NITRATE]															0.25	
CN1C=C(/N=N/c2ccc(Br)cc2)CCC1	inactive	> 100	inactive	inactive	18	100	76	60	> 100	83	100	> 100	> 100			
CN1C=C(/N=N/c2ccc(Cl)cc2)CCC1	inactive	5	inactive	inactive	20	90	32	> 58	58	> 100	> 100	8	> 100			
FC(F)(F)c1cc(/N=N\C2=C3CCCCN3CCC2)ccc1Br	inactive	42	inactive	inactive	> 100	100		61	> 100	34	80	25	> 100			25
CN1CCC/C1=C\N=N\c1ccc(Cl)c(Cl)c1	inactive	> 100	inactive	inactive	> 100	100		16	90	39	> 23	53	23			40
